Source: ChEMBL document CHEMBL5029151, “Conformationally Constrained Peptides with High Affinity to the Vascular Endothelial Growth Factor” (J Med Chem, 2021)
Positions of bridges follow the written chain, without caps; N, C: chain ends. Non-standard residues stand in square brackets, D forms with d. Residues, ends and D or L forms follow the SMILES beside them. Nle = CCCC[C@H](N)C(=O)O; Aib = CC(C)(N)C(=O)O

Columns and labels:
[1] = Stability in porcine vitreous assessed as increase in life time measured at 10 uM after 10 days by UPLC-MS/MS analysis; assay type: ADME, tissue-based, Sus scrofa, Vitreous humor; conditions: pig, 240 h, time 10 day
In short: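 Peptide at 10 µM incubated at 37°C in porcine vitreous containing 1% penicillin/streptomycin, one separate tube per time point. Remaining parent peptide quantified by UPLC-MS/MS at each time point.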

[2] = Binding affinity to VEGF (unknown origin) by microscale thermophoresis assay; parameters: species or system Homo sapiens
In short: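 Microscale thermophoresis with fluorescently labeled VEGF-RED (initial concentration 12 nM), read on a Monolith NT.115 Pico. Peptide and VEGF were measured immediately after mixing, with no incubation. KD derived from the thermophoresis signal.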

[3] = Inhibition of VEGF-mediated in human HUVEC cell proliferation incubated for 48 hrs by MTT assay
In short: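 HUVECs seeded at 25,000/well in medium with 0.5 ng/mL VEGF165 for 48 h, then starved 24 h without VEGF or FBS. Peptide (4, 20, 100, 500 µM) premixed with 50 ng/mL VEGF165 for 2 h at 37°C, then added to cells for 48 h. MTT read-out as percent of no-peptide control OD, fitted to IC50; mean ± SD, n = 3.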

[4] = Binding affinity to VEGF (unknown origin) incubated for 30 mins by microscale thermophoresis assay; parameters: species or system Homo sapiens
In short: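 Fluorescently labeled VEGF-RED (initial concentration 12 nM) mixed with peptide and incubated 30 min to reach complex equilibrium before microscale thermophoresis on a Monolith NT.115 Pico. KD obtained from the thermophoresis signal.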

ARPE-19 = test: Cytotoxicity against human ARPE-19 cells assessed as cell viability up to 20 uM measured after 5 hrs by MTT assay; assay type: cell-based; conditions: arpe-19, 5 h
In short: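 ARPE-19 cells seeded at 20,000/well and grown overnight, then washed. Exposed 5 h at 37°C, 7% CO2 to peptide at 0.01–100 µM in complete medium. Medium replaced, cells grown a further 24 h. MTT 4 h at 37°C, formazan dissolved in 10% SDS/0.01 M HCl overnight, A570 read. Viability relative to untreated cells; poly-L-lysine-treated cells as control.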

SMILES | Stability [1] | Kd [2] [µM] | Kd [4] [µM] | IC50 [3] [µM] | Activity (ARPE-19)
CCCC[C@@H]1NC(=O)[C@H](C(C)C)NC(=O)C(C)(C)NC(=O)[C@H]([C@@H](C)CC)NC(=O)[C@H](CC(=O)O)NC(=O)[C@@H](NC(=O)[C@H](CC(N)=O)NC(=O)[C@@H]2CCCN2C(=O)[C@H](CCC(=O)O)NC(=O)[C@@H](N)C(C)C)CSSC[C@@H](C(=O)N[C@@H](Cc2ccccc2)C(=O)N[C@@H](CCC(=O)O)C(=O)N[C@@H](CCCNC(=N)N)C(=O)N[C@@H](CC(C)C)C(=O)O)NC(=O)[C@H](CCC(=O)O)NC(=O)[C@H](Cc2c[nH]c3ccccc23)NC(=O)[C@H](CCC(=O)O)NC(=O)[C@H](Cc2c[nH]c3ccccc23)NC1=O | Stable | 11.8 |  | 50 | 
CCCC[C@@H]1NC(=O)[C@H](C(C)C)NC(=O)[C@H](Cc2c[nH]cn2)NC(=O)[C@H]([C@@H](C)CC)NC(=O)[C@H](CC(=O)O)NC(=O)[C@@H](NC(=O)[C@H](CC(N)=O)NC(=O)[C@@H]2CCCN2C(=O)[C@H](CCC(=O)O)NC(=O)[C@@H](N)C(C)C)CSSC[C@@H](C(=O)N[C@@H](Cc2ccccc2)C(=O)N[C@@H](CCC(=O)O)C(=O)N[C@@H](CCCNC(=N)N)C(=O)N[C@@H](CC(C)C)C(=O)O)NC(=O)[C@H](CCC(=O)O)NC(=O)[C@H](Cc2c[nH]c3ccccc23)NC(=O)[C@H](CCC(=O)O)NC(=O)[C@H](Cc2c[nH]c3ccccc23)NC1=O |  | 3.87 | 0.3 | 20 | Non-Toxic
CCCC[C@@H]1NC(=O)[C@H](C(C)C)NC(=O)[C@H](Cc2c[nH]cn2)NC(=O)[C@H]([C@@H](C)CC)NC(=O)[C@H](CC(=O)O)NC(=O)[C@@H](N)CSSC[C@@H](C(=O)N[C@@H](Cc2ccccc2)C(=O)N[C@@H](CCC(=O)O)C(=O)N[C@@H](CCCNC(=N)N)C(=O)N[C@@H](CC(C)C)C(=O)O)NC(=O)[C@H](CCC(=O)O)NC(=O)[C@H](Cc2c[nH]c3ccccc23)NC(=O)[C@H](CCC(=O)O)NC(=O)[C@H](Cc2c[nH]c3ccccc23)NC1=O |  | 9.97 |  | 12 | 
CCCC[C@@H]1NC(=O)[C@H](C(C)C)NC(=O)[C@H](Cc2c[nH]cn2)NC(=O)[C@H]([C@@H](C)CC)NC(=O)[C@H](CC(=O)O)NC(=O)[C@@H](NC(=O)[C@H](CC(N)=O)NC(=O)[C@@H]2CCCN2C(=O)C(C)(C)NC(=O)[C@@H](N)C(C)C)CSSC[C@@H](C(=O)N[C@@H](Cc2ccccc2)C(=O)N[C@@H](CCC(=O)O)C(=O)N[C@@H](CCCNC(=N)N)C(=O)N[C@@H](CC(C)C)C(=O)O)NC(=O)[C@H](CCC(=O)O)NC(=O)[C@H](Cc2c[nH]c3ccccc23)NC(=O)[C@H](CCC(=O)O)NC(=O)[C@H](Cc2c[nH]c3ccccc23)NC1=O | Stable | 2.97 | 0.004 | 10 | 
CCCC[C@@H]1NC(=O)[C@H](C(C)C)NC(=O)[C@H](Cc2c[nH]cn2)NC(=O)[C@H]([C@@H](C)CC)NC(=O)[C@H](CC(=O)O)NC(=O)[C@@H](NC(=O)[C@H](CC(N)=O)NC(=O)[C@@H](N)C(C)C)CSSC[C@@H](C(=O)N[C@@H](Cc2ccccc2)C(=O)N[C@@H](CCC(=O)O)C(=O)N[C@@H](CCCNC(=N)N)C(=O)N[C@@H](CC(C)C)C(=O)O)NC(=O)[C@H](CCC(=O)O)NC(=O)[C@H](Cc2c[nH]c3ccccc23)NC(=O)[C@H](CCC(=O)O)NC(=O)[C@H](Cc2c[nH]c3ccccc23)NC1=O |  | 1.94 |  | 4 | 

Stronger by Kd [2], values ahead:

Stability [1] | Kd [2] [µM] | Kd [4] [µM] | SMILES | IC50 [3] [µM] | Activity (ARPE-19)
Unstable | 0.94 | 0.15 | CCCC[C@@H]1NC(=O)[C@H](C(C)C)NC(=O)[C@H](Cc2c[nH]cn2)NC(=O)[C@H]([C@@H](C)CC)NC(=O)[C@H](CC(=O)O)NC(=O)[C@@H](NC(=O)[C@H](CC(N)=O)NC(=O)[C@@H]2CCCN2C(=O)[C@H](CCC(=O)O)NC(=O)[C@@H](N)C(C)C)CSSC[C@@H](C(=O)N[C@@H](Cc2ccccc2)C(=O)N[C@@H](CCC(=O)O)C(=O)N[C@@H](CCCNC(=N)N)C(=O)N[C@@H](CC(C)C)C(=O)O)NC(=O)[C@H](CCC(=O)O)NC(=O)[C@H](Cc2c[nH]c3ccccc23)NC(=O)C(C)(C)NC(=O)[C@H](Cc2c[nH]c3ccccc23)NC1=O (H-VEPNCDIHV[Nle]W[Aib]WECFERL-OH; disulfide 5-15) | 3.5 | 
Stable | 0.54 | 3 | CCCC[C@@H]1NC(=O)[C@H](C(C)C)NC(=O)[C@H](Cc2c[nH]cn2)NC(=O)[C@H]([C@@H](C)CC)NC(=O)[C@H](CC(=O)O)NC(=O)[C@@H](NC(=O)[C@H](CCCCN)NC(=O)[C@H](CCCCN)NC(=O)C(C)(C)NC(=O)[C@@H](N)CCCCN)CSSC[C@@H](C(=O)N[C@@H](Cc2ccccc2)C(=O)N[C@@H](CCC(=O)O)C(=O)N[C@@H](CCCNC(=N)N)C(=O)N[C@@H](CC(C)C)C(=O)O)NC(=O)[C@H](CCC(=O)O)NC(=O)[C@H](Cc2c[nH]c3ccccc23)NC(=O)[C@H](CCC(=O)O)NC(=O)[C@H](Cc2c[nH]c3ccccc23)NC1=O | 6 | 
